Measured values reported in ChEMBL document CHEMBL4765320, “Identification and optimization of piperine analogues as neuroprotective agents for the treatment of Parkinson's disease via the activation of Nrf2/keap1 pathway” (Eur J Med Chem, 2020).
Activity calls are given as the source filed them. The calls are words filed in the database; no cut-off is given here.

How the values were obtained:
[1] = molecular target: T1, Nuclear factor erythroid 2-related factor 2 (Rattus norvegicus) (UniProt O54968); experiment: Induction of Nrf2 nuclear translocation in rat PC-12 cells assessed as Nrf2 accumulation in nucleus at 25 uM measured after 4 to 8 hrs by immunofluorescence analysis; format: cell-based; conditions: filed as activator, time 4-8 hrs
T1 sequence (whole entry): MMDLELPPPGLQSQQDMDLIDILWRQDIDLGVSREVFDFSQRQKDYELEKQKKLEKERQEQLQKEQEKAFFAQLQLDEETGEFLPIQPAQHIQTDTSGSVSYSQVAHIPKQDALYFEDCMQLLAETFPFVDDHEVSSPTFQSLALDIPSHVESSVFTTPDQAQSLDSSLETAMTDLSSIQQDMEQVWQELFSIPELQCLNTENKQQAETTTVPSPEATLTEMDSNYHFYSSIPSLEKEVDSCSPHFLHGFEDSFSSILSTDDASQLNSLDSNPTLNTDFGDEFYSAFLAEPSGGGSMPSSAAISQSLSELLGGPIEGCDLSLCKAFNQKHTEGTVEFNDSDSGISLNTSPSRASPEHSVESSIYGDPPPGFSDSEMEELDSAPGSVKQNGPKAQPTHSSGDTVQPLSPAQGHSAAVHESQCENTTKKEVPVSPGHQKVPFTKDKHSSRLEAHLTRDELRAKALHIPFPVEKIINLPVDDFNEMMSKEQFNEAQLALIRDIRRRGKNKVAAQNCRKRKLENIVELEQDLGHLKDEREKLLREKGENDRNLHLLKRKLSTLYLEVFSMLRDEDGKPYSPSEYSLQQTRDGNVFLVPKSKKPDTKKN
Summary of the method: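 PC12 cells exposed to 25 µM compound for 0, 4, 6 and 8 h; fixed in cold methanol (−20 °C, 20 min), anti-Nrf2 overnight, Dylight 594 secondary (1:500, 1 h), DAPI nuclear counterstain; imaged by fluorescence microscopy.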

PC-12 [2] = experiment: Inhibition of H202-induced apoptosis in rat PC-12 cells assessed as early apoptotic cells at 25 uM after 24 hrs by Annexin-V-FITC/PI-staining based flow cytometric analysis (reference value: 15.16%); format: functional; set-up: scale not given: the % may be the effect or the level left
Summary of the method: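 PC12 cells seeded 2 × 10⁵/well for 24 h, pretreated 24 h with 12.5, 25, 50 or 100 µM compound, then given fresh medium containing 650 µM H2O2. Harvested cells washed in binding buffer, stained 5 min with Annexin V-FITC/PI, analysed by flow cytometry.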

[3] = molecular target: T1, Nuclear factor erythroid 2-related factor 2 (Rattus norvegicus); experiment: Induction of Nrf2 nuclear translocation in rat PC-12 cells assessed as Nrf2 accumulation in nucleus at 25 uM by Western blot analysis; format: cell-based; conditions: filed as activator, time 4-8 hrs, TDE = time-dependent effect
Summary of the method: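 PC12 cells incubated with 25 µM compound for 4, 6 and 8 h; nuclear and cytoplasmic fractions prepared with an extraction kit; nuclear, cytosolic and total Nrf2 assessed by SDS-PAGE/PVDF Western blot. Three independent experiments.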

PC-12 [4] = experiment: Inhibition of H2O2-induced reactive oxygen species production in rat PC-12 cells assessed as decrease in ROS accumulation at 12.5 to 50 uM measured after pretreated for 24 hrs followed by H2O2 challenge and measured after 24 hrs by DCFH-DA probe based flow cytometry; format: functional, cell-based; conditions: dose 12.5-50 µM, time 48.0 hrs
Summary of the method: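 PC12 cells seeded 1 × 10⁴/well, pretreated 24 h with 12.5–100 µM compound, then 300 µM H2O2 for 24 h. Rinsed, loaded with DCFH-DA (1:1000 in serum-free medium) 15 min at room temperature in the dark, washed; fluorescence read by microscopy, plate reader ([…]) and flow cytometry; three independent experiments.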

Activity [1]: Active | Activity [3]: Tde
SMILES: COc1ccccc1/C=C/C=C/C(=O)N1CCCCC1
Activity (PC-12 [2]): 12.72% | inhibition (PC-12 [4]): Active
